Test results published in publication PMC8419023 (Structure (London, England : 1993), 2021).
No end group written: not given here.

Experiments:
[1] = biological target: CDK2-cyclin A (Homo sapiens, UniProt P20248+P24941); assay: GST pull down, CDK2-cyclin A; type: binding; details: 1 h, 4°C, SDS-PAGE, two experiments; for binding of N-terminal deletions to GST:CDK2-cyclin A: GST CDK2-cyclin A^173−432 with Skp1-Skp2 deletions, Figure 1D; for binding of GST-tagged Skp2 N-terminal fragments to CDK2-cyclin A^1−432: GST pull-down, Figure 4B
How it was run: (§1)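 Bacterially expressed proteins: CDK2 (1–298) as a GST fusion, cyclin A (1–432 or 173–432) as a 6XHis fusion. […] Incubated 1 h at 4 °C with mild agitation, washed three times in binding buffer, and bound material analysed by SDS-PAGE; repeated 2–3 times.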

[2] = tested on: CDK2-cyclin A; details: ref Ji et al., 2006; cited from earlier work
[3] = tested on: cyclin A; assay: GST pull down, cyclin A in isolation; type: binding, human; details: HEPES pH 7.5; 1 h, 4°C; SDS-PAGE; two experiments; Figure 1C
How it was run: as §1

[4] = tested on: CDK2; assay: GST pull down, CDK2 in isolation; type: binding, human; details: HEPES pH 7.5; 1 h, 4°C; SDS-PAGE; two experiments; Figure 1C
[5] = biological target: CDK2-cyclin A (Surface 2, hydrophobic patch); assay: Fluorescence polarization displacement of FITC-p27^27−36 from CDK2-cyclin A; type: binding, human; details: 25 nM FITC-p27^27−36, CDK2-cyclin A 6.25 μM, HEPES pH 7.5, 30 min, N=4
[6] = tested on: CDK2-cyclin A^173−432; assay: Protein kinase assay, Bora^1−224 phosphorylation by CDK2-cyclin A; type: biochemical, human; details: 3 nM CDK2-cyclin A, 30°C, 30 min, Figure 7A

In the case of “Skp2^Δ1−28: Skp2 with residues 1 to 28 deleted”, the “binding of N-terminal deletions to GST:CDK2-cyclin A” value [1] is reported as “caused a decrease in CDK2-cyclin A binding”.
With “Skp2^Δ1−16: Skp2 with residues 1 to 16 deleted” the “binding of N-terminal deletions to GST:CDK2-cyclin A” value [1] was “had no effect on CDK2-cyclin A binding”.
In the case of “Skp2^28−43: GST-tagged Skp2 fragment 28–43 (KTSELLSGMGVSALEK; also: GST-tagged (end not given here))”, the “binding of GST-tagged Skp2 N-terminal fragments to CDK2-cyclin A^1−432” value (“binding … to CDK2-cyclin A^1−432” for short) [1] is reported as “did abolish binding”.
In the case of “Skp2^1−29: GST-tagged Skp2 fragment 1–29 (MHRKHLQEIPDLSSNVATSFTWGWDSSKT; also: GST-tagged (end not given here))”, the “binding … to CDK2-cyclin A^1−432” value [1] is reported as “A major loss of binding to CDK2-cyclin A”.
For p21: CDK inhibitor p21, the “competition with the N-terminus of Skp2” value [2] is listed as “compete with the N-terminus of Skp2 for binding to CDK2-cyclin A”.
In the case of “GST-Skp2^1−424: GST-tagged full-length Skp2”, the “pull down of cyclin A in isolation” value [3] is reported as “could also pull down cyclin A in isolation” and the “pull down of CDK2 in isolation” value [4] is reported as “not CDK2 in isolation”.
With “Skp2^17−43: GST-tagged Skp2 fragment 17–43 (ATSFTWGWDSSKTSELLSGMGVSALEK; also: GST-tagged (end not given here))” the “binding … to CDK2-cyclin A^1−432” value [1] was “did not affect binding to CDK2-cyclin A”.
In the case of “Skp2^1−424: full-length Skp2 in complex with Skp1”, the IC50 ([5]; Figure 3E) is reported as 5.3 µM, the IC50 ([5]; Figure 4F) is reported as 5.8 µM and the “concentration for complete inhibition of Bora phosphorylation” value ([6]; 10 μM Bora^1–224, 0.75 mM ATP [γ−^32P], pH 7.5, phosphoimager) is reported as 10 µM. For the same substance, the “inhibition of phosphorylation of RxL containing substrate (in words)” value ([6]; Bora^1–224) was “completely inhibit Bora phosphorylation in vitro in a manner dependent on its N-terminus”.
